Results as given in ChEMBL document CHEMBL1143773, “Synthesis and studies on antidepressant and anticonvulsant activities of some 3-(2-furyl)-pyrazoline derivatives” (Eur J Med Chem, 2007).
Active and inactive are the calls of the source. No cut-off for these calls is given here.

Legend:
[1] = system: Mus musculus; test: Neurotoxicity in Albino mouse at 30 mg/kg, ip after 4 hrs by RotaRod test; assay type: toxicity, organism-based; parameters: dose 30 mg/kg, route intraperitoneal; details: in vivo
Summary of the method: (§1)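 Phase I protocol of the NINCDS antiepileptic drug development programme in albino mice, covering MES, subcutaneous pentylenetetrazole (metrazol) and rotarod neurotoxicity. Doses were 30, 100 and 300 mg/kg, read at 1/2 h and 4 h. One animal per dose and time point, scored as 0/1 (no activity) or 1/1 (noticeable activity).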

[2] = system: Mus musculus; test: Neurotoxicity in Albino mouse at 100 mg/kg, ip after 4 hrs by RotaRod test; assay type: toxicity, organism-based; parameters: dose 100 mg/kg, route intraperitoneal; details: in vivo; summary of the method: as §1
[3] = system: Mus musculus; test: Neurotoxicity in Albino mouse at 300 mg/kg, ip after 4 hrs by RotaRod test; assay type: toxicity, organism-based; parameters: dose 300 mg/kg, route intraperitoneal; details: in vivo; summary of the method: as §1
[4] = system: Mus musculus; test: Anticonvulsant activity against metrazole-induced seizures in Albino mouse at 100 mg/kg, ip after 30 mins by scMet assay; assay type: functional, organism-based; parameters: dose 100 mg/kg; summary of the method: as §1
[5] = system: Mus musculus; test: Antidepressant activity in Albino mouse assessed as duration of immobility at 10 mg/kg, ip by forced-swimming test; assay type: functional; details: route intraperitoneal
Summary of the method: (§2)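 Porsolt forced-swim test in albino mice. Drug given ip at 0.5 ml/20 g body weight, 1 h before testing. Controls received 1% aqueous Tween 80. Each mouse was placed singly in a water-filled Plexiglas cylinder for 6 min. Immobility (floating upright with only slight movements to stay afloat) was timed over the last 4 min.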

[6] = system: Mus musculus; test: Antidepressant activity in Albino mouse assessed as duration of immobility at 10 mg/kg, ip by forced-swimming test relative to control; assay type: functional; details: route intraperitoneal; summary of the method: as §2
[7] = system: Mus musculus; test: Anticonvulsant activity in Albino mouse by MES test at 30mg/kg, ip after 30 mins; assay type: functional, organism-based; summary of the method: as §1
[8] = system: Mus musculus; test: Anticonvulsant activity in Albino mouse by MES test at 100 mg/kg, ip after 30 mins; assay type: functional, organism-based; parameters: dose 100 mg/kg; summary of the method: as §1
[9] = system: Mus musculus; test: Anticonvulsant activity in Albino mouse by MES test at 300 mg/kg, ip after 30 mins; assay type: functional, organism-based; parameters: dose 300 mg/kg; summary of the method: as §1
[10] = system: Mus musculus; test: Anticonvulsant activity against metrazole-induced seizures in Albino mouse at 30 mg/kg, ip after 30 mins by scMet assay; assay type: functional, organism-based; parameters: dose 30 mg/kg; summary of the method: as §1
[11] = system: Mus musculus; test: Anticonvulsant activity against metrazole-induced seizures in Albino mouse at 300 mg/kg, ip after 30 mins by scMet assay; assay type: functional, organism-based; parameters: dose 300 mg/kg; summary of the method: as §1
[12] = system: Mus musculus; test: Anticonvulsant activity in Albino mouse at 30 mg/kg, ip after 4 hrs by MES test; assay type: functional, organism-based; parameters: dose 30 mg/kg; summary of the method: as §1
[13] = system: Mus musculus; test: Anticonvulsant activity in Albino mouse at 100 mg/kg, ip after 4 hrs by MES test; assay type: functional, organism-based; parameters: dose 100 mg/kg; summary of the method: as §1
[14] = system: Mus musculus; test: Anticonvulsant activity in Albino mouse at 300 mg/kg, ip after 4 hrs by MES test; assay type: functional, organism-based; parameters: dose 300 mg/kg; summary of the method: as §1
[15] = system: Mus musculus; test: Anticonvulsant activity against metrazole-induced seizures in Albino mouse at 30 mg/kg, ip after 4 hrs by scMet; assay type: functional, organism-based; parameters: dose 30 mg/kg; summary of the method: as §1
[16] = system: Mus musculus; test: Anticonvulsant activity against metrazole-induced seizures in Albino mouse at 100 mg/kg, ip after 4 hrs by scMet assay; assay type: functional, organism-based; parameters: dose 100 mg/kg; summary of the method: as §1
[17] = system: Mus musculus; test: Anticonvulsant activity against metrazole-induced seizures in Albino mouse at 300 mg/kg, ip after 4 hrs by scMet assay; assay type: functional, organism-based; parameters: dose 300 mg/kg; summary of the method: as §1
[18] = system: Mus musculus; test: Neurotoxicity in Albino mouse at 30 mg/kg, ip after 30 mins by RotaRod test; assay type: toxicity, organism-based; parameters: dose 30 mg/kg, route intraperitoneal; details: in vivo, 0.5 h; summary of the method: as §1
[19] = system: Mus musculus; test: Neurotoxicity in Albino mouse at 100 mg/kg, ip after 30 mins by RotaRod test; assay type: toxicity, organism-based; parameters: dose 100 mg/kg, route intraperitoneal; details: in vivo, 0.5 h; summary of the method: as §1
[20] = system: Mus musculus; test: Neurotoxicity in Albino mouse at 300 mg/kg, ip after 30 mins by RotaRod test; assay type: toxicity, organism-based; parameters: dose 300 mg/kg, route intraperitoneal; details: in vivo, 0.5 h; summary of the method: as §1

SMILES	Activity [1]	Activity [2]	Activity [3]	Activity [4]	Activity [5]	Activity [6]	Activity [7]	Activity [8]	Activity [9]	Activity [10]	Activity [11]	Activity [12]	Activity [13]	Activity [14]	Activity [15]	Activity [16]	Activity [17]	Activity [18]	Activity [19]	Activity [20]
NC(=S)N1N=C(c2ccco2)CC1c1ccccc1 (stereo not given)	Not Active	Not Active	Not Active	inactive	202 s	3.81%	inactive	inactive	inactive	inactive	inactive	inactive	inactive	inactive	inactive	inactive	inactive	Not Active	Not Active	Not Active
c1ccc(C2CC(c3ccco3)=NN2c2ccccc2)cc1 (stereo not given)	Not Active	Not Active	Not Active	inactive	213 s	1.42%	inactive	inactive	inactive	inactive	inactive	inactive	inactive	inactive	inactive	inactive	Active	Not Active	Not Active	Not Active
CCNC(=S)N1N=C(c2ccco2)CC1c1ccccc1 (stereo not given)	Not Active	Not Active	Not Active	inactive	139 s	-33.8%	inactive	inactive	inactive	inactive	Active	inactive	inactive	inactive	inactive	inactive	inactive	Not Active	Not Active	Not Active
C=CCNC(=S)N1N=C(c2ccco2)CC1c1ccco1 (stereo not given)	Not Active	Not Active	Not Active	inactive	144 s	-31.42%	inactive	inactive	inactive	inactive	inactive	inactive	Active	Active	inactive	Active	Active	Not Active	Not Active	Not Active
CNC(=S)N1N=C(c2ccco2)CC1c1ccco1 (stereo not given)	Not Active	Not Active	Not Active	inactive	186 s	-11.42%	inactive	inactive	inactive	inactive	inactive	Active	Active	Active	inactive	Active	Active	Not Active	Not Active	Not Active
